In publication PMC2172527 (The Journal of Cell Biology, 2004):
Entries after “also recorded” stand apart in the source; their conditions may differ. Ends that are not written are not given here.

B1: GST-talin head: human talin 2 head (aa 1–438) expressed as GST fusion protein (protein)
chain: MVALSLKICVRHCNVVKTMQFEPSTAVYDACRVIRERVPEAQTGQASDYGLFLSDEDPRKGIWLEAGRTLDYYMLRNGDILEYKKKQRPQKIRMLDGSVKTVMVDDSKTVGELLVTICSRIGITNYEEYSLIQETIEEKKEEGTGTLKKDRTLLRDERKMEKLKAKLHTDDDLNWLDHSRTFREQGVDENETLLLRRKFFYSDQNVDSRDPVQLNLLYVQARDDILNGSHPVSFEKACEFGGFQAQIQFGPHVEHKHKPGFLDLKEFLPKEYIKQRGAEKRIFQEHKNCGEMSEIEAKVKYVKLARSLRTYGVSFFLVKEKMKGKNKLVPRLLGITKDSVMRVDEKTKEVLQEWPLTTVKRWAASPKSFTLDFGEYQESYYSVQTTEGEQISQLIAGYIDIILKKKQSKDRFGLEGDEESTMLEESVSPKKSTILQQQ
modifications: left off: GST, end not stated, kept

Key:
talin = test: GST-PIPKIγ tail pull-down, rat brain extract; type: binding; conditions: rat brain protein extracts; Western blot and Coomassie blue, Fig. 1 A, B
Summary of the method: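 Bait: human PIPKIγ tail (aa 635–662) expressed as a GST fusion and purified, with GST alone as control. Used for affinity pull-down from lamprey spinal cord or rat brain extracts. Bound proteins were run on protein gels, then Coomassie blue stained or Western blotted with anti-talin antibody TD77.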

[1] = target: PIPKIγ (90-kD protein doublet); test: GST-talin head pull-down, lamprey extract; type: binding; conditions: Western blot with anti-PIPKIγ antibody, Fig. 1 E
Summary of the method: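 Bait: human talin 2 head (aa 1–438) expressed as a GST fusion and purified, with GST alone as control. Used for affinity purification from lamprey extract alongside a load lane. Eluates were Western blotted with an in-house anti-PIPKIγ antibody to detect the 90-kD doublet.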

[2] = tested on: lamprey reticulospinal synapses; test: EM of stimulated synapses in microinjected axons; type: cell-based, lamprey (Ichthyomyzon unicuspis); conditions: GST-talin head-injected axons, estimated 0.5–2.5 μM; Fig. 5

| Molecule | affinity purification of talin (in words) (talin) | affinity purification of PIPKIγ 90-kD doublet (in words) [1] | clathrin-mediated endocytosis at stimulated synapses (in words) [2] |
| --- | --- | --- | --- |
| GST-PIPKIγ tail: GST fusion protein of human PIPKIγ tail (aa 635–662), the 28-aa COOH-terminal tail ({GST}-ATDIYFPTDERSWVYSPLHYSAQAPPAS) | purification of the upper talin band; also recorded: Talin was the only major band retained | – | – |
| B1 | – | specifically affinity purified | a perturbation of clathrin-mediated endocytosis at synapses similar to that observed with PIPK pep |
